In PMC7787346 (Clinical cancer research : an official journal of the …, 2019):
Entries after “also recorded” stand apart in the source; their conditions may differ.

Key:
[1] = system: patients with previously untreated poor-risk AML; assay type: in vivo
[2] = Plasma pharmacokinetics of selinexor; assay type: in vivo, human; conditions: for Tmax / AUC(0-t) / Cmax: human, plasma; for AUC(0-t): AUC0–8h
[3] = system: patients with previously untreated poor-risk AML; assay: Phase I trial of selinexor plus 7+3: response; assay type: in vivo, human; conditions: for Median overall survival: 95% CI 3.74–NR
[4] = system: pediatric patients with relapsed or refractory acute leukemia; conditions: selinexor plus fludarabine and cytarabine; cited from earlier work
[5] = system: patients with previously untreated poor-risk AML; assay: G-banding cytogenetic analysis of bone marrow aspirates at follow-up; assay type: in vivo, human
Outline: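 G-banding cytogenetics was done on each patient's bone marrow aspirate at diagnosis and, for most patients, at response assessment. Marrow aspirations and biopsies for response were taken between days 28 and 72 after induction or reinduction: daunorubicin/cytarabine 7+3 (or 5+2) plus oral test compound at 60 or 80 mg.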

[6] = system: AML cell lines and AML patient cells; assay: Preclinical combination studies of selinexor and daunorubicin; assay type: cell-based; conditions: Supplementary Figs. S1 and S2, Supplementary Table S1
gated CD34+ cells = assay: Ex vivo sensitivity of patient bone marrow MNCs, flow cytometry for apoptosis; assay type: cell-based, human
Outline: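 Screening bone marrow aspirates were Ficoll-enriched for mononuclear cells and plated at 3 million cells per mL. Cells were incubated 20 hours with titrated test compound, alone or combined with 40 µmol/L cytarabine or 1 µmol/L daunorubicin. Apoptosis (active caspase-3) was measured by flow cytometry on gated CD34+ cells. Of 10 samples, 2 were excluded for low viability or <5% CD34+ cells, leaving 8.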

[7] = 16 response eligible patients, poor-risk by NCCN criteria
[8] = 19 patients evaluable for response
[9] = treatment failure (n = 9), baseline 1, 5 not assessed

SMILES: O=C(/C=C\n1cnc(-c2cc(C(F)(F)F)cc(C(F)(F)F)c2)n1)NNc1cnccn1 [selinexor]
- Patients who died during the treatment or follow-up phases ([1]; 21 patients, majority related to relapsed or refractory AML): 62%
- Grade 3/4 nonhematologic TEAE sepsis ([1]; grade 3/4, selinexor + 7+3, 21 patients): 14%
- Median time to a platelet count ≥50,000 ([1]; human, in vivo): 35 days
- Median time to absolute neutrophil count (ANC) ≥500 ([1]; human, in vivo): 26 days
- Patients with at least one grade 3/4 AE ([1]; human, in vivo): 95%
- Only grade 3 AE during maintenance therapy ([1]; in vivo): fatigue
- Patients who experienced at least 1 TEAE ([1]; in vivo): Every patient
- Patients who experienced diarrhea or hyponatremia ([1]; in vivo): None
- Exposure (based on AUC) on days 1 and 15 ([2]; day 1 versus day 15): similar
- Tmax ([2]; oral, Mean Tmax, day 15, delayed absorption): 4 h
- AUC(0-t) ([2]; po, 60 mg, selinexor 60 mg oral, day 1, 4 patients): 1850 ± 972 ng·h/mL
- AUC(0-t) ([2]; po, 60 mg, selinexor 60 mg oral, day 15, 3 patients): 1710 ± 1030 ng·h/mL
- Cmax ([2]; po, 60 mg, Cmax, selinexor 60 mg oral, day 1, 4 patients): 457 ± 196 ng/mL
- Cmax ([2]; po, 60 mg, Cmax, selinexor 60 mg oral, day 15, 3 patients): 392 ± 290 ng/mL
- Cmax ([2]; po, 60 mg, Mean Cmax, selinexor 60 mg oral, day 1, 4 patients): 1030 nM
- Tmax ([2]; po, 60 mg, Tmax, selinexor 60 mg oral, day 1, 4 patients): 2 ± 3.2 h
- Tmax ([2]; po, 60 mg, Tmax, selinexor 60 mg oral, day 15, 3 patients): 4 ± 1.2 h
- AUC(0-t) ([2]; po, 80 mg, selinexor 80 mg oral, day 1, 17 patients): 2590 ± 1110 ng·h/mL
- AUC(0-t) ([2]; po, 80 mg, selinexor 80 mg oral, day 15, 13 patients): 2100 ± 1080 ng·h/mL
- Cmax ([2]; po, 80 mg, Cmax, selinexor 80 mg oral, day 1, 17 patients): 601 ± 302 ng/mL
- Cmax ([2]; po, 80 mg, Cmax, selinexor 80 mg oral, day 15, 13 patients): 482 ± 288 ng/mL
- Cmax ([2]; po, 80 mg, Mean Cmax, selinexor 80 mg oral, day 1, 17 patients): 1360 nM
- Tmax ([2]; po, 80 mg, Tmax, selinexor 80 mg oral, day 1, 17 patients): 2 ± 2.2 h
- Tmax ([2]; po, 80 mg, Tmax, selinexor 80 mg oral, day 15, 13 patients): 4 ± 2.5 h
- AUC0–8h ([2]; selinexor 60 mg oral, day 1, 4 patients): 1,853 ng/h/mL
- AUC0–8h ([2]; selinexor 80 mg oral, day 1, 17 patients): 2,590 ng/h/mL
- CRi after second induction ([3]; 6 patients who received a second induction (selinexor + 5+2)): 17%
- CR/CRi rate ([3]; 7 evaluable patients with TP53 mutation at diagnosis (6 with complex karyotype)): 43%
- Median OS ([3]; 10 responding patients, median follow-up 28.9 months): not reached
- CR/CRi rate ([3]; 16 evaluable patients treated at the RP2D (80 mg)): 50%
- CR/CRi rate [3, 7]: 50%
- Treatment failures [3, 7]: 50%
- Evaluable patients alive at 12 months (12-month OS) ([3]; 19 evaluable patients): 47.4%
- Median overall survival ([3]; 19 evaluable patients, median follow-up 26.9 months): 10.3 months
- CR/CRi rate (overall response rate) [3, 8]: 53%
- Patients who achieved CR [3, 8]: 42%
- Patients who achieved CRi [3, 8]: 11%
- Treatment failures due to refractory AML [3, 8]: 47%
- CR ([3]; age ≥60, n = 16): 7 (44) no. (%)
- CR + CRi ([3]; age ≥60, n = 16): 9 (56) no. (%)
- CRi ([3]; age ≥60, n = 16): 2 (13) no. (%)
- Treatment failure ([3]; age ≥60, n = 16): 7 (44) no. (%)
- CR ([3]; age ≥70, n = 8): 3 (38) no. (%)
- CR + CRi ([3]; age ≥70, n = 8): 3 (38) no. (%)
- CRi ([3]; age ≥70, n = 8): 0 (0) no. (%)
- Patients alive at median follow-up ([3]; all 21 patients, median follow-up 28.9 months): 38%
- Median overall survival ([3]; entire cohort, n = 21): 10.3 months
- CR ([3]; evaluable patients, n = 19): 8 (42.1) no. (%)
- CR + CRi ([3]; evaluable patients, n = 19): 10 (52.6) no. (%)
- CRi ([3]; evaluable patients, n = 19): 2 (10.5) no. (%)
- Treatment failure ([3]; evaluable patients, n = 19): 9 (47.4) no. (%)
- Responders alive ([3]; median follow-up of 28.9 months): 60%
- Responding patients who remained in CR/CRi ([3]; median follow-up of over 2 years, all underwent allogeneic stem cell transplant in first remission): 5 of 10
- CR/CRi rate ([3]; patients who had previously received a hypomethylating agent (8 patients)): 13%
- CR ([3]; prior HMA, n = 8): 1 (13) no. (%)
- CR + CRi ([3]; prior HMA, n = 8): 1 (13) no. (%)
- CRi ([3]; prior HMA, n = 8): 0 (0) no. (%)
- Treatment failure ([3]; prior HMA, n = 8): 7 (87) no. (%)
- CR ([3]; sAML, n = 12): 3 (25) no. (%)
- CR + CRi ([3]; sAML, n = 12): 4 (33) no. (%)
- CRi ([3]; sAML, n = 12): 1 (8) no. (%)
- Treatment failure ([3]; sAML, n = 12): 8 (67) no. (%)
- Patients who tested negative for measurable residual disease [4]: 5 patients
- Cytogenetics at follow-up: Chr 5 abnormalities ([5]; responders (n = 10), baseline 0): 0 no.
- Cytogenetics at follow-up: Chr 7 abnormalities ([5]; responders (n = 10), baseline 1): 1 no.
- Cytogenetics at follow-up: Other Chr abnormalities ([5]; responders (n = 10), baseline 2): 0 no.
- Cytogenetics at follow-up: Complex ([5]; responders (n = 10), baseline 3): 1 no.
- Cytogenetics at follow-up: Diploid ([5]; responders (n = 10), baseline 4): 8 no.
- Cytogenetics at follow-up: Chr 7 abnormalities ([5]; treatment failure (n = 9), baseline 0, 5 not assessed): 0 no.
- Cytogenetics at follow-up: Chr 5 abnormalities [5, 9]: 1 no.
- Cytogenetics at follow-up: Other Chr abnormalities [5, 9]: 0 no.
- Cytogenetics at follow-up: Diploid ([5]; treatment failure (n = 9), baseline 3, 5 not assessed): 2 no.
- Cytogenetics at follow-up: Complex ([5]; treatment failure (n = 9), baseline 4, 5 not assessed): 1 no.
- Interaction between selinexor and daunorubicin [6]: strong synergistic interactions; also recorded: strong synergy
- Synergy between selinexor and daunorubicin (gated CD34+ cells; titrated selinexor with 1 µmol/L daunorubicin, patient samples ex vivo): no synergy
- Effects of the combination on apoptosis (gated CD34+ cells; titrated selinexor with 40 µmol/L cytarabine or 1 µmol/L daunorubicin): additive
